# High-throughput results from PubChem BioAssay.
# An excerpt weighted towards active compounds, which were near 12% of everything screened.
# CHOP inhibitor: inhibitors of CHOP induction in ER stress response. inhibition, % at 10 µM. AID 2732. 3.8% of 220,000 active. CHO-K1 CHOP-promoter luciferase, tunicamycin-induced, 15-18 h;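 active = compounds that reduced the stress-induced luciferase reporter signal by more than about 70% of percent inhibition, limit read from the data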;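 note: 0% = tunicamycin plus vehicle and 100% = wells without tunicamycin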
# Autophagy HCS: modulators of autophagy | MEF GFP-LC3 puncta imaging; test concentration mostly 10 µM | calls only at 10 µM (by protocol) | 0.98% of 190,000 active | AID 463193;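 active = percentage of spot-positive cells more than 3 SD above its plate mean, without a fluorescence outlier flag or 80% toxicity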;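 note: spot-positive cell cutoff set from DMSO-treated cells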
# Dynein cargo inh: blocks dynein driven cargo transport along microtubules. 0.47% of 220,000 active. z-score, hits read low. 3617.4 mouse cells, GR-EGFP nuclear translocation imaging; test concentration mostly 20 µM; stimulated with dexamethasone, 1 µM; hits give low values. AID 1381;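 active = plate z-score of nuclear minus cytoplasmic receptor signal below a set negative limit, without overly bright fluorescence or cell loss, cut at about -3.5 in these data, passing the limit was not always enough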;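 note: z-score of nuclear minus cytoplasmic ring GR-EGFP intensity difference per well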
#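 Buffer or medium: tet-free, stripped-serum medium; reagent: dexamethasone at 1.0 µM final, 30 min; incubation: 48 h induction, 1 h compound, 30 min dex at 37 °C; measured by: formaldehyde fixation, Hoechst nuclear stain, 10x automated fluorescence imaging; read-out: nuclear-to-cytoplasmic GR-EGFP distribution per well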
# b-catenin transl: modulators of beta-catenin nuclear translocation. nuclear translocation activity, % at 5 µM. HeLa beta-catenin nuclear translocation, immunofluorescence imaging. AID 1665. 0.3% of 190,000 active;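 active = nuclear translocation activity above 50% at 5 µM, with a well cell count of 50 or more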;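 note: per-cell ratio of nuclear to cytoplasmic median beta-catenin stain intensity; plate controls were DMSO negative control for no effect and GSK-3 inhibitor IX positive control for full effect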
#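 System: HeLa cells, endogenous beta-catenin; compound dosing: 5 µM primary single dose, 0.1% DMSO, 0.02–20 µM confirmation series; incubation: 24 h compound exposure at 37°C, 5% CO2; signal: beta-catenin immunofluorescence imaging with DAPI; evaluation: % activation, nuclear-to-cytoplasmic median beta-catenin signal ratio per cell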
# MT stabilize HCS: microtubule stabilizers in HeLa cells | AID 2205 | 0.83% of 200,000 active | % tubulin-high responders, % at 10 µM | HeLa tubulin immunostaining HCS, 24 h; share of cells brighter than vehicle mean+2SD;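 active = plate Z-score above 3 for both tubulin-high and condensed-nucleus cell shares, with cell loss under 80%, at 10 µM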;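 note: anti alpha tubulin signal scored within the nucleus-defined area of each cell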
# Lmaj promast: reduces viability of Leishmania major promastigotes. resazurin fluorescence viability. inhibition, % at 10 µM. 9% of 200,000 active. AID 1063; in the data active = inhibition above about 50%;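 note: promastigotes grown with compound for 44 hours at 28 °C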
# An asterisk follows results filed as active; i = inactive; / = no result shown.
SMILES,CHOP inhibitor,Autophagy HCS,Dynein cargo inh,b-catenin transl,MT stabilize HCS,Lmaj promast
CCNc1ccc(C(=O)OCC(=O)c2cc(C)n(Cc3ccc4c(c3)OCO4)c2C)cc1[N+](=O)[O-],18,i,-0.94,3,2,67*
O=C(CN1CCCc2ccccc21)N/N=C/c1ccc(F)cc1F,45,/,0.15,-1,/,/
Cc1ccc(C)c(-n2nnnc2SCC(=O)NCCC2=CCCCC2)c1,86*,i,0.34,0,1,1
Cc1cc(Br)ccc1OCCCCN1CCCCC1,-4,i,-0.017,0,2,100*
Cc1cc2c3c(c1)C1(C(=O)N3C(C)(C)CC2C)C(C#N)=C(N)Oc2n[nH]c(C)c21 (stereo unspecified),38,i,0.42,/,17*,9
O=C(O)c1ccccc1-n1c2ccccc2c2ccccc21,17,/,0.063,-4,/,/
O=C(O)CCC(=O)Nc1ccc(C(=O)OC2CCCCC2)cc1,32,i,-0.62,-1,5,-1
S=C(NCCc1ccccc1)Nc1ccccc1Cl,12,i,-0.25,-2,2,68*
CSc1ccc(S(=O)(=O)N2CCN(Cc3ccc4c(c3)OCO4)CC2)cc1,62,i,-0.37,-1,3,82*
CCCCCN1C=CC(=C2C(=O)c3ccccc3C2=O)C=C1,98*,i,0.18,-1,3,12
COc1ccc(-c2nn(-c3ccccc3)cc2/C=N/Nc2ccc(S(N)(=O)=O)cc2[N+](=O)[O-])cc1OC,-5,i,0.99,4,4,14
Cc1cc(C)c[n+](-c2[nH]c(=O)sc2/C=N/NC([S-])=Nc2ccccc2)c1,15,i,-0.14,-2,4,-7
O=C(O)CC/C(=C\c1ccc(N2CCCC2)c([N+](=O)[O-])c1)c1nc2ccccc2s1,95*,i,-0.71,-3,3,-4
COc1ccc(CNCCC(c2ccccc2)C2CCOC(C)(C)C2)cc1 (stereo unspecified),25,i,1.3,-1,4,91*
CN(C)S(=O)(=O)N1CCN(CC(O)COc2ccc3cc(Br)ccc3c2)CC1 (stereo unspecified),70,i,0.018,1,8,10
S=C(NCCCc1ccccc1)Nc1ccccc1Cl,-4,i,0.93,-1,4,17
CCc1ccccc1NS(=O)(=O)c1ccc2[nH]cc(C(=O)NCC3CCCO3)c(=O)c2c1 (stereo unspecified),-7,i,-0.44,-3,3,6
Cc1cc(-c2ccccc2)nc(N(C)NC(=O)c2ccc(Cl)cc2)c1S(C)(=O)=O,43,i,1.6,/,3,10
CCOC(=O)c1cc(C(C)(C)C)n(CCCN2CCOCC2)c1C,0,/,0.15,-2,/,/
COC(=O)c1cc2occc2n1Cc1ccc(Cl)cc1,87*,i,1.9,/,1,56*
O=C(N/N=C\C=C\c1ccc2c(c1)OCO2)c1cccnc1,-5,i,0.013,-3,4,3
COc1cc(/C=N/NC(=O)c2cccnc2)ccc1OCC(=O)Nc1ccc(C)cc1,18,i,-0.29,4,2,55*
CC(C)n1cc(NC(=O)c2cc(-c3ccccc3)on2)cn1,34,i,-0.33,/,28*,26
Cc1cnc(NC(=O)c2ccc(-c3nc4ccccc4s3)o2)s1,74*,i,1.1,-9,4,-1
COc1cc(C=O)c(Br)cc1OCc1ccc(C)cc1,19,i,-0.36,0,1,-5
COc1ccc(CCn2c(C(C)C)nc3oc4ccccc4c(=O)c3c2=O)cc1,9,/,0.78,0,/,/
CCc1nc2sc3c(O)cc(=O)[nH]c3c2cc1C,2,i,0.13,0,2,-3
